The record followed here is ChEMBL document CHEMBL1795259, “Thymol, benzofuranoid, and phenylpropanoid derivatives: anti-inflammatory constituents from Eupatorium cannabinum” (J Nat Prod, 2011).

Holding throughout (conditions): Neutrophil
Assay [1] is described as follows: Antiinflammatory activity in human neutrophils assessed as inhibition of fMLP/cytochalasin B-induced elastase release using MeO-Suc-Ala-Ala-Pro-Val-p-nitroanilide as elastase substrate at 10 ug/mL after 5 mins. It is filed as functional. The gist of the method: (§1)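 Neutrophils isolated from venous blood of healthy adult volunteers (20-28 y) by dextran sedimentation, Ficoll-Hypaque centrifugation and hypotonic erythrocyte lysis, >98% viable, kept in Ca2+-free HBSS pH 7.4 at 4 °C. Cells (6 × 10^5/mL) given 100 μM substrate, equilibrated 2 min at 37 °C, compound 5 min, then fMLP 100 nM/CB 0.5 μg/mL; A405 monitored continuously. Mean ± SEM, n = 3-4.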

Assay [2] in a line: Antiinflammatory activity in human neutrophils assessed as inhibition of fMLP/cytochalasin B-induced superoxide anion production after 5 mins by spectrophotometer analysis. The format is functional, cell-based. A digest of the protocol:
(§2)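 Donor neutrophils (6 × 10^5/mL) prepared as for elastase, with 0.5 mg/mL ferricytochrome c and 1 mM Ca2+. Equilibrated 2 min at 37 °C, compound or DMSO 5 min, CB 1 μg/mL 3 min, then fMLP 100 nM 10 min. A550 monitored continuously with stirring. SOD (100 U/mL)-inhibitable reduction, ε = 21.1/mM/10 mm. Mean ± SEM, n = 3-4.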

A short description of assay [3]: Antiinflammatory activity in human neutrophils assessed as inhibition of fMLP/cytochalasin B-induced superoxide anion production at 10 ug/mL after 5 mins by spectrophotometer analysis. It is filed as functional. A digest of the protocol:
as §2

Assay [4] can be described thus: Antiinflammatory activity in human neutrophils assessed as inhibition of fMLP/cytochalasin B-induced elastase release using MeO-Suc-Ala-Ala-Pro-Val-p-nitroanilide as elastase substrate after 5 mins. The format is functional, cell-based. The gist of the method:
as §1

A word on the inhibition: it is the change of the read-out against control, counted positive when it falls. By IC50 is commonly meant the concentration that gives 50% inhibition.

As for `C/C=C(\C)C(=O)Oc1cc(C)ccc1C(C)COC(C)=O` (stereo not drawn), in assay [1], the inhibition at 10 µg/mL was 21.6%. For the same compound, in assay [2], the IC50 was determined as 18.4 µM.
For the compound `C=C(CO)c1ccc(C)cc1O`, the inhibition at 10 µg/mL turned out to be 2.67% in assay [3] and 1.86% in assay [1].
Taken in the same sequence, the figures for `C=C(COC(=O)/C(C)=C\C)c1ccc(C)cc1O` were 20.3% and 23%.
`C=C(COC(=O)CC(C)C)c1ccc(C)cc1O`: the inhibition at 10 µg/mL in assay [3] worked out at 39.6%. Further, in assay [4], the 50% inhibitory concentration (IC50) came to 18.3 µM.
As for `C/C=C(/C)C(=O)OCC(O)(COC(C)=O)c1ccc(C)cc1O` (stereo not drawn), the IC50 in assay [4] came out at 6.27 µM; in assay [2] it was 13.1 µM.
Consider `C=C(COC(C)=O)c1ccc(C)cc1OC(=O)/C(C)=C/C`, for which the inhibition at 10 µg/mL in assay [1] was determined as 36.6%. Also, the IC50 in assay [2] was found to be 8.5 µM.
With `C/C=C(\C)C(=O)Oc1cc(C)ccc1C1(COC(C)=O)CO1` (stereo not drawn), the concentration for half-maximal inhibition (IC50) in assay [4] turned out to be 25.8 µM; in assay [2], 8.32 µM.
With `C/C=C(/C)C(=O)OCC(C)(OC)c1ccc(C)cc1O` (stereo not drawn), the values for the inhibition at 10 µg/mL in assay [3] and in assay [1] were 14.7% and 13.6%, respectively.
Regarding `C=C(COC(=O)C(C)C)c1ccc(C)cc1O`, in assay [3], the inhibition at 10 µg/mL stood at 32.7%. Further, the IC50 in assay [4] is 16.1 µM.
Regarding `O=c1cc(N2CCOCC2)oc2c(-c3ccccc3)cccc12` [LY-294002], the results for the IC50 in assay [4] and in assay [2] were 1.98 µM and 1.09 µM, respectively.
Regarding `Cc1ccc2c(c1)OC1OC3(CCC21O)c1ccc(C)cc1OC3O` (stereo not drawn), the inhibition at 10 µg/mL in assay [3] was 4.37%; in assay [1], 13%.
As to `CC(=O)C(=O)c1ccc(C)cc1O`, the inhibition at 10 µg/mL in assay [3] worked out at 10.1%; in assay [1], 37.3%.
Taken in the same sequence, the figures for `Cc1ccc2c(c1)OC(C)(O)C2=O` (stereo not drawn) were 0.02% and 17.3%.
For `C=C1CC[C@]2(C)CC[C@]3(C)[C@H](CC[C@@H]4[C@@]5(C)CC[C@H](OC(C)=O)C(C)(C)[C@@H]5CC[C@]43C)[C@H]2[C@@H]1C` [TARAXASTEROL ACETATE] the same measures were 0.68% and 4.73%.
Consider `C/C=C(/C)C(=O)O[C@@H]1Oc2cc(C)ccc2[C@@]1(C)O` (relative stereo) [EUPATOBENZOFURAN], for which the inhibition at 10 µg/mL in assay [3] amounted to 37.1%. In addition, in assay [4], the IC50 was 11.3 µM.
Regarding `O=c1ccc2ccccc2o1` [COUMARIN], the inhibition at 10 µg/mL was determined as 8.5% in assay [3] and 23.8% in assay [1].
`CC(=O)c1ccc(CO)cc1O`: the figures for the IC50 in assay [4] and in assay [2] were 6.38 µM and 8.13 µM, respectively.
For `C=C(C)c1cc2cc(C(C)=O)c(O)cc2o1` [EUPARIN], the inhibition at 10 µg/mL in assay [3] came out at 13.7%; in assay [1], 12.6%.
Turning to `COC(C)(COC(=O)C(C)C)c1ccc(C)cc1O` (stereo not drawn), the inhibition at 10 µg/mL in assay [1] came out at 30%. In addition, the IC50 in assay [2] is 8.19 µM.
